From ChEMBL document CHEMBL1140160, “Evidence for the mechanism of action of the antifungal phytolaccoside B isolated from Phytolacca tetramera Hauman” (J Nat Prod, 2008)
Converted amounts (≈) assume the structure as drawn. Blank lines part the entries; values can stand above or below the compound they belong to. The source made the active and inactive calls. The rule behind the calls is not given here.

Columns and labels:
Saccharomyces cerevisiae [1] = test: Effect on (1->3)-beta-D-glucan synthase-mediated [14C]-Glucose incorporation in Saccharomyces cerevisiae assessed as residual activity after 30 mins
In short: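 Membrane fraction (18000g pellet) from early-log S. cerevisiae MATa trp1 ura3 leu2 his3 pep4::HIS3 nuc1::LEU2 broken with glass beads; 15 µg protein in 40 µL; compound 20 µg/assay added in MeOH; [14C]-glucose incorporation into insoluble glucan; 30 min at 30 °C, stopped with 10% TCA; duplicates; papulacandin B as standard.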

Aspergillus niger = test: Antifungal activity against Aspergillus niger ATCC 9029 after 48 hrs by spectrophotometry; assay type: functional; conditions: ATCC 9029, 48 h
Candida albicans = test: Antifungal activity against Candida albicans ATCC 10231 after 48 hrs by spectrophotometry; assay type: functional; conditions: ATCC 10231, 48 h; for MIC: read-out: MIC100
Saccharomyces cerevisiae [2] = test: Antifungal activity against Saccharomyces cerevisiae ATCC 9763 after 48 hrs by sorbitol protection assay by spectrophotometry; assay type: functional; conditions: ATCC 9763, 48 h; for MIC: read-out: MIC100
In short: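 S. cerevisiae ATCC 9763 by the standard broth microdilution procedure, run on duplicate plates of 2-fold dilutions, one plate with 0.8 M sorbitol added to every well as osmotic support; MICs read at 2 and 7 days.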

Cryptococcus neoformans = test: Antifungal activity against Cryptococcus neoformans ATCC 32264 after 48 hrs by spectrophotometry; assay type: functional; conditions: ATCC 32264, 48 h; for MIC: read-out: MIC100
Aspergillus fumigatus = test: Antifungal activity against Aspergillus fumigatus ATCC 26934 after 48 hrs by spectrophotometry; assay type: functional; conditions: ATCC 26934, 48 h, read-out: MIC100
Aspergillus flavus = test: Antifungal activity against Aspergillus flavus ATCC 9170 after 48 hrs by spectrophotometry; assay type: functional; conditions: ATCC 9170, 48 h, read-out: MIC100
[3] = Hemolytic effect in erythrocytes upto 120 mins by spectrophotometry; assay type: ADME, cell-based; conditions: erythrocyte, 2 h
In short: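 Heparinized human red blood cells washed three times in isotonic PBS pH 7.0, made into a 4% suspension in sterile 5% glucose. Compound from DMSO stock diluted in 5% glucose to final 188 to 9 µM; incubated at 37 °C. Released haemoglobin read at 540 nm. LC100 is the lowest concentration giving complete lysis (clearing). DMSO alone served as the vehicle control.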

Neurospora crassa [4] = test: Antifungal activity against Neurospora crassa ATCC 9279 after 48 hrs by spectrophotometry; assay type: functional; conditions: ATCC 9279, 48 h, read-out: MIC100
[5] = target: T1, Chitin synthase 1 (Saccharomyces cerevisiae S288c) (UniProt P08004); test: Effect on chitin synthase 1-mediated incorporation of [14C]N-acetylglucosamine in Saccharomyces cerevisiae assessed as residual activity after 90 mins
T1 sequence (whole entry): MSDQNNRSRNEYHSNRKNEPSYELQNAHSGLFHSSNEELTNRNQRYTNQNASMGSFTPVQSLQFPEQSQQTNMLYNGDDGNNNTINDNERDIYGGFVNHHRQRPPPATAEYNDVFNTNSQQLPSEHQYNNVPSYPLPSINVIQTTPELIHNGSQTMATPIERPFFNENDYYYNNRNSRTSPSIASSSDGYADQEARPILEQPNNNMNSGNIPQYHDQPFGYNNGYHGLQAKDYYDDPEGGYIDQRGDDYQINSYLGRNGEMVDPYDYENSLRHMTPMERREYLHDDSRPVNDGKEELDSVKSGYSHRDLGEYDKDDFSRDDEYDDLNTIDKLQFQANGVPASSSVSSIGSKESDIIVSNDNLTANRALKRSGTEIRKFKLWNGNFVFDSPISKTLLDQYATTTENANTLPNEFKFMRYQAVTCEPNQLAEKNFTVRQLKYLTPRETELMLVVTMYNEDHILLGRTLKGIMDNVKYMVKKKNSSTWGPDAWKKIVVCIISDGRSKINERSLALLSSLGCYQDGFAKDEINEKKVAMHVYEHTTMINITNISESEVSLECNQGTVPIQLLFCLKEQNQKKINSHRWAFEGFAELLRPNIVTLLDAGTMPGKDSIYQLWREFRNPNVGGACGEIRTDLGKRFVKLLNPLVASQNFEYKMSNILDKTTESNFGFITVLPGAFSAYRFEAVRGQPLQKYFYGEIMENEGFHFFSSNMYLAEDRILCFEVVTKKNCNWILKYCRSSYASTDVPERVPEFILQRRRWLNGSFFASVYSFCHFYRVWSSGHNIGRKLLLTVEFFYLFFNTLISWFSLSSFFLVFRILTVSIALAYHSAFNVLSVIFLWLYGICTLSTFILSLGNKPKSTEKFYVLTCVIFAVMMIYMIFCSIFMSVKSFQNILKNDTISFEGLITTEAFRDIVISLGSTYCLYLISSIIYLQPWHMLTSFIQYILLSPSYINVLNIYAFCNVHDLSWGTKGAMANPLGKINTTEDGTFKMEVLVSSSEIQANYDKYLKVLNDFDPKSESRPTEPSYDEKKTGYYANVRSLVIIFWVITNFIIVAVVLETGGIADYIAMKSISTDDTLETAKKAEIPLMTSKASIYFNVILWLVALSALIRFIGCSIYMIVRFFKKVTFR

[6] = target: T1, Chitin synthase 1 (Saccharomyces cerevisiae S288c); test: Effect on chitin synthase 1-mediated incorporation of [14C]N-Acetylglucosamine in Saccharomyces cerevisiae assessed as residual activity after 90 mins in presence of trypsin
In short: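 Same S. cerevisiae membrane fraction, 30 µg protein in 50 µL; compound 20 µg/assay in MeOH; zymogen activated by trypsin (2 µL of 0.25 µg/µL, 15 min, 30 °C) then stopped with trypsin inhibitor; [14C]-N-acetylglucosamine incorporation into chitin over 90 min at 30 °C, stopped with 10% TCA; duplicates; nikkomycin Z as reference.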

Neurospora crassa [7] = test: Antifungal activity against Neurospora crassa assessed as increase in thickness of hyphae relative to control at 37 uM; assay type: functional, organism-based
In short: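 N. crassa ATCC 9279, 1 × 10^5 spores/mL, grown 24 h at 28 °C with shaking (145 rpm) in YEPD with or without 37 µM. Mycelium fixed in 4% glutaraldehyde in 0.1 M cacodylate, OsO4 and KMnO4 treated, acetone-dehydrated, Spurr-embedded; ultrathin sections stained with uranyl acetate and Reynolds solution; wall thickness measured by transmission electron microscopy.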

Saccharomyces cerevisiae [8] = test: Antifungal activity against Saccharomyces cerevisiae assessed as increase in cellular leakage at 74 uM relative to sodium dodecyl sulphate at 6-48 hrs using spectrophotometry; assay type: functional
In short: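 S. cerevisiae ATCC 9763 grown with shaking at 30 °C to early stationary phase, washed twice, diluted to (3-5) × 10^7 cells/mL in cold MOPS buffer pH 6.0; compound at final 74 µM; 2% SDS set as 100% leakage; incubated at 30 °C and sampled at 6, 12, 24 and 48 h; supernatant absorbance at 260 nm; means of at least two independent assays; Student's test.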

Saccharomyces cerevisiae [9] = test: Antifungal activity against Saccharomyces cerevisiae assessed as binding to membrane ergosterol in presence of exogenous ergosterol; assay type: functional, organism-based
[10] = target: T1, Chitin synthase 1 (Saccharomyces cerevisiae S288c); test: Enhancement of chitin synthase 1 activity in Saccharomyces cerevisiae assessed as increase in amount of cell wall chitin at 37 uM by calcofluor staining
In short: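 Exponentially growing S. cerevisiae ATCC 9763 in YEPD, untreated or exposed to 37 µM, washed and stained with Calcofluor white (20 µM final, 5 min, rt); fluorescence around mother and daughter cell surfaces examined by UV fluorescence microscopy, 400×, same exposure times.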

[11] = target: T1, Chitin synthase 1 (Saccharomyces cerevisiae S288c); test: Enhancement of chitin synthase 1 activity in Saccharomyces cerevisiae assessed as increase in amount of cell wall chitin at 100 mg by Reissig method
In short: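 Untreated and 37 µM-treated S. cerevisiae cells (100 mg each) extracted with 6% KOH for 90 min, digested with chitinase and glusulase; N-acetylglucosamine measured by the Reissig reaction (potassium tetraborate, boiling 3 min, DMAB 20 min at 36-38 °C), absorbance at 585 nm; NAG as standard.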

[12] = target: Chitin synthase 1 (Neurospora crassa OR74A) (UniProt P29070); test: Enhancement of chitin synthase 1 activity in Neurospora crassa assessed as increase in amount of cell wall chitin at 37 uM by calcofluor staining
In short: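 Exponentially growing N. crassa ATCC 9279 hyphae in YEPD liquid medium, untreated or exposed to 37 µM, washed and stained with Calcofluor white (20 µM final, 5 min, rt), washed; chitin visualised as bluish fluorescence under UV by fluorescence microscopy, 400×, same exposure times.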

[13] = target: Chitin synthase 1 (Neurospora crassa OR74A) (UniProt P29070); test: Enhancement of chitin synthase 1 activity in Neurospora crassa assessed as increase in cell wall thickness at 37 uM by transmission electron microscopy

Chitin synthase 1 (Neurospora crassa OR74A), sequence (P29070 whole entry): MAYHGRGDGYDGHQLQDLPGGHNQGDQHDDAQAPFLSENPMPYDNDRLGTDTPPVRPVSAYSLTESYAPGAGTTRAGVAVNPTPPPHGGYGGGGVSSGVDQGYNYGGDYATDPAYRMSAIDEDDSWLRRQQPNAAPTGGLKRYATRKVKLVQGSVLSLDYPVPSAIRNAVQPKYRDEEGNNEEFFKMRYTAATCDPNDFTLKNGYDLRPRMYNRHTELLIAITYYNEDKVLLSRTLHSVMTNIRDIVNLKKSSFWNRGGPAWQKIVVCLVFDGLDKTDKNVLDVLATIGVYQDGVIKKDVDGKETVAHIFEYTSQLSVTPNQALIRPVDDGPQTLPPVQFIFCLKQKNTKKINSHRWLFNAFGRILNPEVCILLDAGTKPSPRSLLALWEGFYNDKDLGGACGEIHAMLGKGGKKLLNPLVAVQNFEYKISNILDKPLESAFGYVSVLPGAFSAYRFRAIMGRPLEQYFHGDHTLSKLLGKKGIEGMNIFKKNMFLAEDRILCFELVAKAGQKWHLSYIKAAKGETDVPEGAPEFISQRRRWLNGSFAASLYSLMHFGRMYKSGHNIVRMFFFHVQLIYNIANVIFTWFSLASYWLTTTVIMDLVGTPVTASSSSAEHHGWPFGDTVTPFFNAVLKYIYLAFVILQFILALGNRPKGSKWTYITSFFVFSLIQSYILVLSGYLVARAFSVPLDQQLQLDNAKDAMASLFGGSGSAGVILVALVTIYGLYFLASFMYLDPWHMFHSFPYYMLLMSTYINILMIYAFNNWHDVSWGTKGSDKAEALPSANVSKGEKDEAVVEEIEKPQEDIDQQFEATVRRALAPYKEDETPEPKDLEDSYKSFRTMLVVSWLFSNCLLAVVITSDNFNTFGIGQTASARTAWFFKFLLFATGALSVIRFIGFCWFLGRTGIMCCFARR

- Activity (Saccharomyces cerevisiae [1]): 5%
SMILES: CCC(O)/C=C/C=C/C=C/C(=O)OC[C@H]1O[C@@H](O[C@H]2[C@H](OC(=O)/C=C/C=C/CC(O)/C(C)=C/C=C/CCC(C)CC)[C@@H](O)[C@@]3(OCc4cc(O)cc(O)c43)O[C@@H]2CO)[C@H](O)[C@@H](O)[C@H]1O (stereo partly drawn)

SMILES: C[C@@H]1[C@H](O)[C@@H](C)/C=C/C=C/C=C/C=C/C=C/C=C/C=C/[C@H](O[C@@H]2O[C@H](C)[C@@H](O)[C@H](N)[C@@H]2O)C[C@@H]2O[C@](O)(C[C@@H](O)C[C@@H](O)[C@H](O)CC[C@@H](O)C[C@@H](O)CC(=O)O[C@H]1C)C[C@H](O)[C@H]2C(=O)O [AMPHOTERICIN B]
- MIC (Aspergillus niger; read-out: MIC100): 0.5 µM (≈ 0.462 µg/mL)
- MIC (Candida albicans): 0.84 µM (≈ 0.776 µg/mL)
- MIC (Saccharomyces cerevisiae [2]): 1.62 µM (≈ 1.5 µg/mL)
- MIC (Cryptococcus neoformans): 0.27 µM (≈ 0.25 µg/mL)
- MIC (Aspergillus fumigatus): 0.5 µM (≈ 0.462 µg/mL)
- MIC (Aspergillus flavus): 0.5 µM (≈ 0.462 µg/mL)
- LC100 [3]: 13.5 µM
- MIC (Neurospora crassa [4]): 1 µM (≈ 0.924 µg/mL)

SMILES: COC(=O)[C@@]1(C)CC[C@]2(C(=O)O)CC[C@]3(C)C(=CC[C@@H]4[C@@]5(C)C[C@H](O)[C@H](O[C@@H]6OC[C@@H](O)[C@H](O)[C@H]6O)[C@@](C)(CO)[C@@H]5CC[C@]43C)[C@@H]2C1 [PHYTOLACCOSIDE B]
- MIC (Aspergillus niger; read-out: MIC): 188 µM (≈ 125 µg/mL)
- MFC (Candida albicans): 150 µM (≈ 99.7 µg/mL)
- MIC50 (Candida albicans): 74 µM (≈ 49.2 µg/mL)
- MIC80 (Candida albicans): 74 µM (≈ 49.2 µg/mL)
- MIC (Candida albicans): 74 µM (≈ 49.2 µg/mL)
- MFC (Saccharomyces cerevisiae [2]): 150 µM (≈ 99.7 µg/mL)
- MIC50 (Saccharomyces cerevisiae [2]): 18 µM (≈ 12 µg/mL)
- MIC80 (Saccharomyces cerevisiae [2]): 37 µM (≈ 24.6 µg/mL)
- MIC (Saccharomyces cerevisiae [2]): 74 µM (≈ 49.2 µg/mL)
- MFC (Cryptococcus neoformans): 112 µM (≈ 74.5 µg/mL)
- MIC50 (Cryptococcus neoformans): 9 µM (≈ 5.98 µg/mL)
- MIC80 (Cryptococcus neoformans): 74 µM (≈ 49.2 µg/mL)
- MIC (Cryptococcus neoformans): 112 µM (≈ 74.5 µg/mL)
- MIC (Aspergillus fumigatus): 188 µM (≈ 125 µg/mL)
- MIC (Aspergillus flavus): 74 µM (≈ 49.2 µg/mL)
- Activity (Saccharomyces cerevisiae [1]): 93.4%
- Activity [5]: 190%
- Activity [6]: 166%
- LC100 [3]: > 188 µM
- Activity (Neurospora crassa [7]): Active
- Activity (Saccharomyces cerevisiae [8]): 17%
- MIC (Neurospora crassa [4]): 74 µM (≈ 49.2 µg/mL)
- Activity (Saccharomyces cerevisiae [9]): inactive
- Activity [10]: Active
- Activity [11]: 23%
- Activity [12]: Active
- Activity [13]: 400 nm

SMILES: CC(=O)N1CCN(c2ccc(OCC3COC(Cn4ccnc4)(c4ccc(Cl)cc4Cl)O3)cc2)CC1 (stereo not drawn) [KETOCONAZOLE]
- MIC (Aspergillus niger; read-out: MIC100): 0.25 µM (≈ 0.133 µg/mL)
- MIC (Candida albicans): 1 µM (≈ 0.531 µg/mL)
- MIC (Saccharomyces cerevisiae [2]): 1 µM (≈ 0.531 µg/mL)
- MIC (Cryptococcus neoformans): 0.5 µM (≈ 0.266 µg/mL)
- MIC (Aspergillus fumigatus): 0.13 µM (≈ 0.0691 µg/mL)
- MIC (Aspergillus flavus): 0.5 µM (≈ 0.266 µg/mL)
- MIC (Neurospora crassa [4]): 2 µM (≈ 1.06 µg/mL)
